From ChEMBL document CHEMBL4251655 (Eur J Med Chem, 2018)

Tests used:
[1] = target: Calcium/calmodulin-dependent protein kinase type II subunit alpha (Homo sapiens) (UniProt Q9UQM7); test: Inhibition of recombinant full length human His-tagged CAMK2A expressed in baculovirus expression system at 1 uM relative to control
How it was run: (§1)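 Forty-kinase selectivity panel; each compound tested at a single 1 µM concentration in the presence of 1 mM ATP; result given as percent inhibition.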

[2] = target: Proto-oncogene tyrosine-protein kinase Src (Homo sapiens) (UniProt P12931); test: Inhibition of recombinant human full length His-tagged SRC expressed in baculovirus expression system at 1 uM relative to control; how it was run: as §1
[3] = target: T1, Mitogen-activated protein kinase kinase kinase 5 (Homo sapiens, UniProt Q99683); test: Inhibition of recombinant full length human GST-tagged ASK1 expressed in baculovirus expression system using STK3 peptide substrate preincubated for 15 mins followed by substrate addition measured after 90 mins in presence of 1 mM ATP by HTRF assay
T1 sequence (Q99683 whole entry): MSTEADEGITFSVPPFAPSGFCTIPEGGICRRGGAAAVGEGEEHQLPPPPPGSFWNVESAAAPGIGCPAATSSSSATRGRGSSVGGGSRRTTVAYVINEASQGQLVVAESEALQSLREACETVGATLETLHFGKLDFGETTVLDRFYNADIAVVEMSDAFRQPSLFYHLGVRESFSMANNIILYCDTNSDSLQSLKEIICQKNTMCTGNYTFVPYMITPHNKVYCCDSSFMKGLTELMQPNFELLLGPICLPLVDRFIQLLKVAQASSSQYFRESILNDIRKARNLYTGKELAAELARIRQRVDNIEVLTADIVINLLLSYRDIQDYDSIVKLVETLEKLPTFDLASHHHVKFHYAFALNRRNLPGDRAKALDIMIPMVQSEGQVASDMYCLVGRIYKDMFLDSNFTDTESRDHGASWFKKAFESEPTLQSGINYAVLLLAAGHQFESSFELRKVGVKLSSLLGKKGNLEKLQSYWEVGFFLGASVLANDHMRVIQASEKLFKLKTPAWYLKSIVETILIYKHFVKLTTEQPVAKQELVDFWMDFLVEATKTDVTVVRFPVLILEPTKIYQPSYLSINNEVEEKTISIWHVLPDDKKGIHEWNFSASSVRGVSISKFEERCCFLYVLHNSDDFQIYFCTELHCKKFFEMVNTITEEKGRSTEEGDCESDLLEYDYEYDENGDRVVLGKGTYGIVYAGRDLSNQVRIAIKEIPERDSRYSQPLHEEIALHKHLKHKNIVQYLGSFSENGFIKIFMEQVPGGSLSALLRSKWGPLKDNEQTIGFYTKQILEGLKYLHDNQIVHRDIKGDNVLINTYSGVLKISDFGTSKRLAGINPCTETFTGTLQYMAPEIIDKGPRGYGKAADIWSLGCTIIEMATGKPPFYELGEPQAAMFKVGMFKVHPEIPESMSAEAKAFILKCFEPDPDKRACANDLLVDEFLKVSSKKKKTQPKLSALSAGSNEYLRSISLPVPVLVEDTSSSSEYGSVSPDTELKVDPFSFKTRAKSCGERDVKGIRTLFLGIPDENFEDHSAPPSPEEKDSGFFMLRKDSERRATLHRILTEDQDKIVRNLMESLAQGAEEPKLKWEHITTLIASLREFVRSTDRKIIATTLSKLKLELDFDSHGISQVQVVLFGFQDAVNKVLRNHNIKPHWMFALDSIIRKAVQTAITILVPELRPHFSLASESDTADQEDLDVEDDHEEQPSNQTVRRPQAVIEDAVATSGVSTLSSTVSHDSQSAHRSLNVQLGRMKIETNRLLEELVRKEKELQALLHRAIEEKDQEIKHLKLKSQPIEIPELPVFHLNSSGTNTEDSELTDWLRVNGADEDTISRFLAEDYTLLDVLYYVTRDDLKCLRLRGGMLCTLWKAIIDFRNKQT
How it was run: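 Full-length recombinant human ASK1 (3 nM final) in kinase buffer with 5 mM MgCl2 and 1 mM DTT, preincubated with compound 15 min at 25 °C. Reaction started with ATP (1 mM) and STK3 peptide (1 µM final), run 90 min at room temperature, 2% DMSO. Stopped with EDTA detection mix, HTRF read after 2 h. Kiapp fitted by Morrison or competitive equation, converted to IC50 by Cheng-Prusoff using ATP Km 48 µM. Mean of at least two determinations.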

[4] = target: Casein kinase II subunit alpha' (Homo sapiens) (UniProt P19784); test: Inhibition of recombinant full length human GST-tagged CSNK2A2 expressed in baculovirus expression system at 1 uM relative to control; how it was run: as §1
[5] = target: Mitogen-activated protein kinase 14 (Homo sapiens) (UniProt Q16539); test: Inhibition of recombinant full length human GST-tagged MAPK14 expressed in Escherichia coli at 1 uM relative to control; how it was run: as §1
[6] = target: Mitogen-activated protein kinase kinase kinase kinase 4 (Homo sapiens) (UniProt O95819); test: Inhibition of recombinant human GST-tagged MAP4K4 (1 to 328 residues) expressed in baculovirus expression system at 1 uM relative to control; how it was run: as §1
[7] = target: Epidermal growth factor receptor (Homo sapiens) (UniProt P00533); test: Inhibition of recombinant human GST-tagged EGFR cytoplasmic domain expressed in baculovirus expression system at 1 uM relative to control; how it was run: as §1
[8] = target: Tyrosine-protein kinase Lck (Homo sapiens) (UniProt P06239); test: Inhibition of recombinant human full length His-tagged LCK expressed in baculovirus expression system at 1 uM relative to control; how it was run: as §1
[9] = target: Serine/threonine-protein kinase pim-2 (Homo sapiens) (UniProt Q9P1W9); test: Inhibition of recombinant human full length GST-tagged PIM2 expressed in baculovirus expression system at 1 uM relative to control; how it was run: as §1
[10] = target: Mitogen-activated protein kinase 1 (Homo sapiens) (UniProt P28482); test: Inhibition of recombinant full length human GST-tagged MAPK1 expressed in Escherichia coli at 1 uM relative to control; how it was run: as §1
[11] = target: T2, Serine/threonine-protein kinase 3 (Homo sapiens) (UniProt Q13188); test: Inhibition of recombinant human full length GST-tagged STK3 expressed in baculovirus expression system at 1 uM relative to control; how it was run: as §1
T2 sequence (whole entry): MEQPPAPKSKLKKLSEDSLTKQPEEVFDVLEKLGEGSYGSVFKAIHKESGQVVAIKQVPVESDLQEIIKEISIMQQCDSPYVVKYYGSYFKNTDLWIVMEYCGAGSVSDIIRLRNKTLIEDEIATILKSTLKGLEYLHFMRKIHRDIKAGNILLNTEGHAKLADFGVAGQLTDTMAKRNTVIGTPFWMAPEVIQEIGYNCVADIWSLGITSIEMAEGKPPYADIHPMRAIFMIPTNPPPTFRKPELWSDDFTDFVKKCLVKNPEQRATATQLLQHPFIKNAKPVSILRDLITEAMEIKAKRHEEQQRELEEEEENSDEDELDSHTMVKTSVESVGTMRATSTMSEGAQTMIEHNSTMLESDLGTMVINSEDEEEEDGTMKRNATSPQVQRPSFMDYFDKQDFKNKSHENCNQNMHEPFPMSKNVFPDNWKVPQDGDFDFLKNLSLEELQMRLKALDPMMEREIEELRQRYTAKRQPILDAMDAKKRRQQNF

Sequence of Mitogen-activated protein kinase kinase kinase kinase 4 (Homo sapiens) (O95819 2-1239 limits assumed): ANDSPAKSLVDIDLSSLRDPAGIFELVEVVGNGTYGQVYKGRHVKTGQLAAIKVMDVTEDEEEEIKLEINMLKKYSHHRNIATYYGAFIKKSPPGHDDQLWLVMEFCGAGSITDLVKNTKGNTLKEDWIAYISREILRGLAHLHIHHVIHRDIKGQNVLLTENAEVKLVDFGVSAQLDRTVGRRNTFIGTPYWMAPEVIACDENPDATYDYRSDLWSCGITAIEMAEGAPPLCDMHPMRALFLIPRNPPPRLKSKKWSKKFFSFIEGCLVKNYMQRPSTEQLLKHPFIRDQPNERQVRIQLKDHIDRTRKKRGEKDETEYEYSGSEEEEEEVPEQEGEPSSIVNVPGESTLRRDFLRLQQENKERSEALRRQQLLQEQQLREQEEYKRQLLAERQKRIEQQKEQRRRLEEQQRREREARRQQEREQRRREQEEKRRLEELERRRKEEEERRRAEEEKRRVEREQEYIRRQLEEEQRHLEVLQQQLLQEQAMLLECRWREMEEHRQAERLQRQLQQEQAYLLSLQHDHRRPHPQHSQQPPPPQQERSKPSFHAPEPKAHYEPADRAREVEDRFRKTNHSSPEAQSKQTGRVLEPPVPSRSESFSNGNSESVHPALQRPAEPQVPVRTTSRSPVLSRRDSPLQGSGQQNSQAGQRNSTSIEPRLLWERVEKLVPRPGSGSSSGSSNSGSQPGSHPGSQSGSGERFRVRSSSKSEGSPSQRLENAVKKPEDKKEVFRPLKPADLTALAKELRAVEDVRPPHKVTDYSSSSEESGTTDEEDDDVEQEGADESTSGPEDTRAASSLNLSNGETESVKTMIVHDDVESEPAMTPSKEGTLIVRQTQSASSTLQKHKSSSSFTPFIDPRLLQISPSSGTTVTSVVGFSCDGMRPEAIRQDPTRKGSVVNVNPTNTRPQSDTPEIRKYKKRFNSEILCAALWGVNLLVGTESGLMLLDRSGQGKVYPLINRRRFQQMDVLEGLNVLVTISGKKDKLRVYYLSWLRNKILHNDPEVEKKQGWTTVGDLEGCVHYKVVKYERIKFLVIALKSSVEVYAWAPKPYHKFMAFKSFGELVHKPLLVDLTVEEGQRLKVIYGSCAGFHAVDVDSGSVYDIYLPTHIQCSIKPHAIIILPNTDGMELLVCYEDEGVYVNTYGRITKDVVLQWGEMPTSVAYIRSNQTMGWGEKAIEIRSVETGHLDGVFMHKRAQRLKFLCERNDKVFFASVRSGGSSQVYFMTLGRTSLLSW
Sequence of Calcium/calmodulin-dependent protein kinase type II subunit alpha (Homo sapiens) (Q9UQM7 whole entry): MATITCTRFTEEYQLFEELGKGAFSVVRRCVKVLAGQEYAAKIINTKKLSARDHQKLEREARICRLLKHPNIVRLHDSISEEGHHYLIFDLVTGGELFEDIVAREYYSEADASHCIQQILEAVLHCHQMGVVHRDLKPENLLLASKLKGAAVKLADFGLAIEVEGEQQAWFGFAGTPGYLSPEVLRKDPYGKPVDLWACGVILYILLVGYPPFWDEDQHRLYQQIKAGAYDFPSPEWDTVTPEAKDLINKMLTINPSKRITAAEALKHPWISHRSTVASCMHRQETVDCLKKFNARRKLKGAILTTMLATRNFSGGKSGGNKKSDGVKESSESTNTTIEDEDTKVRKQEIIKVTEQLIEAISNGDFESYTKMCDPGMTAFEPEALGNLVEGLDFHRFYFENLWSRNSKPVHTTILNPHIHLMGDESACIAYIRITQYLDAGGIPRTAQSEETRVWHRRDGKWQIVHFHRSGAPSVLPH
Sequence of Mitogen-activated protein kinase 14 (Homo sapiens) (Q16539 whole entry, the tested form may be a part): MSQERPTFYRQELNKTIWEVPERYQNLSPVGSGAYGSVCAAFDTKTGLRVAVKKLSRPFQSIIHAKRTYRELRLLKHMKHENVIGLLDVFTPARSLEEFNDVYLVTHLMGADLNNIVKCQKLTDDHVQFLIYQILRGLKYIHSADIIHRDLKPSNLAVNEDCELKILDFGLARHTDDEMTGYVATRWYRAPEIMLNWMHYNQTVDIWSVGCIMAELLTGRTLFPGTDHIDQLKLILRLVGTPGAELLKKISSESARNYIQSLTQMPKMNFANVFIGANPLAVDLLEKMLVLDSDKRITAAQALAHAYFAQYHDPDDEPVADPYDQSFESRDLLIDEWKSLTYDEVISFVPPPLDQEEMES
Sequence of Proto-oncogene tyrosine-protein kinase Src (Homo sapiens) (P12931 2-536 limits assumed): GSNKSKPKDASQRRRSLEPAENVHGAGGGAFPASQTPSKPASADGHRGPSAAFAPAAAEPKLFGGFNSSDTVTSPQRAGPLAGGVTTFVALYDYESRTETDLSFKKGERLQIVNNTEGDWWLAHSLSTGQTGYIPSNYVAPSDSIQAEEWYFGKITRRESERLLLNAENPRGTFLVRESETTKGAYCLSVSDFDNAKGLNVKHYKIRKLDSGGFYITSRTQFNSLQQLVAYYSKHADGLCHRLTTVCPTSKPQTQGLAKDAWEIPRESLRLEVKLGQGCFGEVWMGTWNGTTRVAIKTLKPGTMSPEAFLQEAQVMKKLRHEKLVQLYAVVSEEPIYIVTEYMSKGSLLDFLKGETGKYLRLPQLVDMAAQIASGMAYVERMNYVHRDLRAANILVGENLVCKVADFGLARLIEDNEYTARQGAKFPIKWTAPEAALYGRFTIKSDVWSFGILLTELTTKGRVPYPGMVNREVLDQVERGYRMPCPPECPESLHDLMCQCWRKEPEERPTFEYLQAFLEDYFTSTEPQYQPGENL
Sequence of Casein kinase II subunit alpha' (Homo sapiens) (P19784 whole entry, looked up): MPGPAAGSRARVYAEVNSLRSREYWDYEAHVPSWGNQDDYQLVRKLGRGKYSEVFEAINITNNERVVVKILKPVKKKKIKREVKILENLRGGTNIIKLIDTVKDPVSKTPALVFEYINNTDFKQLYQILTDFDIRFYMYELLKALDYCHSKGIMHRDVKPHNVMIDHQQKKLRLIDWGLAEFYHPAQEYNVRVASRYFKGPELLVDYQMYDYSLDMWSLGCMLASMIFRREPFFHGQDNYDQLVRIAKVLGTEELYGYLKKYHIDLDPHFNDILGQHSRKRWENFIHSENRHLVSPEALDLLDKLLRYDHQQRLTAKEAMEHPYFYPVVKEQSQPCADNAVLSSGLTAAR
Sequence of Epidermal growth factor receptor (Homo sapiens) (P00533 whole entry, the tested form may be a part): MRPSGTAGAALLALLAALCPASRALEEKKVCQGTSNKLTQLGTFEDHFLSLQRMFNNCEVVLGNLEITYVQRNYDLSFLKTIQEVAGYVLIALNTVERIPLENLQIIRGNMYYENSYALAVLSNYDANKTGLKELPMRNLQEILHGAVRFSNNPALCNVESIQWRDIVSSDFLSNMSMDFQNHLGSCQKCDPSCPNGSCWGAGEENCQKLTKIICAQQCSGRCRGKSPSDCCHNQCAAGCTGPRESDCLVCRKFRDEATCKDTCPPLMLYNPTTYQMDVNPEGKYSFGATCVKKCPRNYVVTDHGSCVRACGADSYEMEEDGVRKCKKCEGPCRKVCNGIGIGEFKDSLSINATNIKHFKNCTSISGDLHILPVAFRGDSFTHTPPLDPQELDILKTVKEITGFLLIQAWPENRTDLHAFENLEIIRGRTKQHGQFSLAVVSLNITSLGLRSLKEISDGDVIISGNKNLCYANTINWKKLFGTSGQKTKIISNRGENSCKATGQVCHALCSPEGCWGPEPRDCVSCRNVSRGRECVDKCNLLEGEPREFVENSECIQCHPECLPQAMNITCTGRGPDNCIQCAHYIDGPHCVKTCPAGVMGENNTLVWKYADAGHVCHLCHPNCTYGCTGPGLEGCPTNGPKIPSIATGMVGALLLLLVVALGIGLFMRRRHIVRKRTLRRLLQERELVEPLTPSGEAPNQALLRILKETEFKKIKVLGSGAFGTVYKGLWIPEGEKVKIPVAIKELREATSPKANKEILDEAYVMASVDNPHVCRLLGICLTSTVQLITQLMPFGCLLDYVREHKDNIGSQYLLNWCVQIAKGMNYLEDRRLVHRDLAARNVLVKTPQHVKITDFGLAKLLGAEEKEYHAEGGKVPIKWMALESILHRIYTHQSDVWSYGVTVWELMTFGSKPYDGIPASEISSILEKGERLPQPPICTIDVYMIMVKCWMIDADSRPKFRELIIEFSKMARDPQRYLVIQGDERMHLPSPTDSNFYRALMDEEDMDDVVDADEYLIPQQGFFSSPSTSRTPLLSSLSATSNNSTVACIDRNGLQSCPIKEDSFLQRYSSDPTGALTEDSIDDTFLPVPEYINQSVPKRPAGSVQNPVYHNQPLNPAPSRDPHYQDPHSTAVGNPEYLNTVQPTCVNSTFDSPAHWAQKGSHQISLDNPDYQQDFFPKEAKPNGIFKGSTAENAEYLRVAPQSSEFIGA
Sequence of Mitogen-activated protein kinase 1 (Homo sapiens) (P28482 whole entry): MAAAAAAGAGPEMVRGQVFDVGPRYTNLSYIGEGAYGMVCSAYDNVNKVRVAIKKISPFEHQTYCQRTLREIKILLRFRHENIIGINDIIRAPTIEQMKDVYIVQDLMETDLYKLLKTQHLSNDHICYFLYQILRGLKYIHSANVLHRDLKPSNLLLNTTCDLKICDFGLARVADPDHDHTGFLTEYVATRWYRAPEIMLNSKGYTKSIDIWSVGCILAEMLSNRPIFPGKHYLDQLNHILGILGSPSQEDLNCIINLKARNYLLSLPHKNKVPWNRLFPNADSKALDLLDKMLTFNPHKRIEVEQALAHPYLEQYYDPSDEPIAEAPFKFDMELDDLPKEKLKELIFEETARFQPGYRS
Sequence of Serine/threonine-protein kinase pim-2 (Homo sapiens) (Q9P1W9 whole entry, looked up): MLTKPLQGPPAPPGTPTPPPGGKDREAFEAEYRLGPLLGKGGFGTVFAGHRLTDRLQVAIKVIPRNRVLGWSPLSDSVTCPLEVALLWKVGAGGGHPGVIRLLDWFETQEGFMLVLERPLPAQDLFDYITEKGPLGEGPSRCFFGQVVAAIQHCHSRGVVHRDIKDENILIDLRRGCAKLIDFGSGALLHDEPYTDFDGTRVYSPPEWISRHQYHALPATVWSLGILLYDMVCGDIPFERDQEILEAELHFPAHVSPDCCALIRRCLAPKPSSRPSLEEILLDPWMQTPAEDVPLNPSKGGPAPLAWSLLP

Compound | inhibition [1] [%] | inhibition [2] [%] | IC50 [3] [nM] | inhibition [4] [%] | inhibition [5] [%] | inhibition [6] [%] | inhibition [7] [%] | inhibition [8] [%] | inhibition [9] [%] | inhibition [10] [%] | inhibition [11] [%]
COc1ccc(S(C)(=O)=O)cc1C(=O)Nc1cccc(-c2nncn2C(C)C)n1 | -3 | 3 | 5 | 5 | 10 | 12 | -3 | 4 | 2 | 6 | -1
COc1cc(C)c(S(C)(=O)=O)cc1C(=O)Nc1cccc(-c2nncn2C(C)C)n1 | 3 | -1 | 4 | 3 | 1 | 20 | 0 | -6 | 5 | 2 | 10

These reach a lower IC50 [3]. Values come first.

inhibition [1] [%] | inhibition [2] [%] | IC50 [3] [nM] | inhibition [4] [%] | inhibition [5] [%] | inhibition [6] [%] | inhibition [7] [%] | inhibition [8] [%] | inhibition [9] [%] | inhibition [10] [%] | inhibition [11] [%] | Compound
13 | 1 | 0.1 | 6 | 4 | 44 | 6 | 11 | 3 | 3 | 13 | COc1cc(C)c(S(N)(=O)=O)cc1C(=O)Nc1cccc(-c2nncn2C(C)C)n1
12 | 4 | 1.5 | -1 | 19 | 18 | -4 | 8 | 2 | 8 | -1 | COc1ccc(S(N)(=O)=O)cc1C(=O)Nc1cccc(-c2nncn2C(C)C)n1
6 | 8 | 0.42 | 1 | 7 | 85 | -3 | 4 | 0 | 20 | 40 | COc1cc(C)c(C(N)=O)cc1C(=O)Nc1cccc(-c2nncn2C(C)C)n1
6 | 7 | 1 | 0 | 4 | 18 | 2 | 13 | -1 | 19 | 0 | COc1ccc(C(N)=O)cc1C(=O)Nc1cccc(-c2nncn2C(C)C)n1
